For assay [1], the target named is T1, Serine/threonine-protein kinase Nek2 (Homo sapiens, UniProt P51955).
T1 sequence (P51955 whole entry): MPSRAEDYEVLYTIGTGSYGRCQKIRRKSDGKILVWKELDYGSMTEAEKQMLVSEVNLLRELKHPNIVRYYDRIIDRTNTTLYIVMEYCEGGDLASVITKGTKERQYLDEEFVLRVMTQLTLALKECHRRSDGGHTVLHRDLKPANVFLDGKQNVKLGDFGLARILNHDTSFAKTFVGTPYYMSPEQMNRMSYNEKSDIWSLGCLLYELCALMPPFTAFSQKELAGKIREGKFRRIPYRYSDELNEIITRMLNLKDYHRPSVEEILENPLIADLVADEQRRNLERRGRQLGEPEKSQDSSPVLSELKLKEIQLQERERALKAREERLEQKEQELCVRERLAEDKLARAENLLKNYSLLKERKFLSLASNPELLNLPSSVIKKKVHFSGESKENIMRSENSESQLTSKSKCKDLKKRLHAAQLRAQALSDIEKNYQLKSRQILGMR
Nature of the assay: Inhibition of human recombinant Nek2 in presence of 50 uM ATP by ADP-Glo kinase assay. In outline: (§1)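 Kinase activity was measured at 50 μM ATP using recombinant enzyme. A concentration-response curve was generated for each kinase, and IC50 was obtained by fitting the data.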
In general terms: ADP-Glo first removes unused ATP, then detects ADP through luciferase.

For a further assay, the target named is T2, Aurora kinase A (Homo sapiens, UniProt O14965).
T2 sequence (O14965 whole entry): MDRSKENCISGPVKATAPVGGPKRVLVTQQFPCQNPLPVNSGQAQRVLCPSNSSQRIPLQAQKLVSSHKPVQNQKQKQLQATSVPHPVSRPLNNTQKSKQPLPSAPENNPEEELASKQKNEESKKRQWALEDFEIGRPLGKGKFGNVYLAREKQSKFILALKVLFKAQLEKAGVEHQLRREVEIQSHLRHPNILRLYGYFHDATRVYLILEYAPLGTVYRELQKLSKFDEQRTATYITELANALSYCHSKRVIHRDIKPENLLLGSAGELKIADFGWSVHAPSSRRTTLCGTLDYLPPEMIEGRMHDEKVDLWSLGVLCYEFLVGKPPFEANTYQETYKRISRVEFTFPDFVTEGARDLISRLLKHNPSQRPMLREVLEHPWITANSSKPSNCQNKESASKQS
As to the kind of experiment: Inhibition of Aurora A (unknown origin). The method, boiled down:
as §1

Assay [2] addresses T1, Serine/threonine-protein kinase Nek2. As to the kind of experiment: Inhibition of human recombinant Nek2 in presence of 150 uM ATP by ADP-Glo kinase assay. The method, boiled down:
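Recombinant human Nek2 kinase activity assay run with ATP raised threefold, from the standard 50 μM to 150 μM. Inhibitor tested over a concentration series, and IC50 obtained by fitting the concentration-response curve.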

Assay [3] concerns A549. As to the kind of experiment: Antimigratory activity against human A549 cells at 50 to 100 uM by wound healing assay. The class given is functional, cell-based. The note with it: dose 50-100 µM. The method, boiled down: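 A549 monolayers were scratched and treated. Migration was judged by imaging wound boundaries at the initial scratch (t = 0) and at 24 hr post-treatment, compared with vehicle control.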

Assay [4] has as its system A549. Nature of the assay: Inhibition of Akt phosphorylation at S473 residue in human A549 cells by Western blotting analysis. The conditions noted are these: dose 5-20 µM. It is filed as cell-based. The method, boiled down:
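A549 cells were treated for 24 h across several concentrations. Ser-473 phospho-Akt was detected by Western blot with GAPDH as the loading control. DMSO served as vehicle control and a reference Nek2 inhibitor as positive control.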
A general note: Immunoblotting shows a protein as a band on a membrane.

Assay [5] has as its target Serine/threonine-protein kinase Nek7 (Homo sapiens, UniProt Q8TDX7). Nature of the assay: Inhibition of Nek7 (unknown origin). The method, boiled down:
as §1

The target of assay [6] is Serine/threonine-protein kinase PLK1 (Homo sapiens, UniProt P53350). As to the kind of experiment: Inhibition of Plk1 (unknown origin). The method, boiled down:
as §1

Assay [7] deals with Cyclin-dependent kinase 1 (Homo sapiens, UniProt P06493). Nature of the assay: Inhibition of CDK1 (unknown origin). The method, boiled down:
as §1

The subject of another assay is MDA-MB-231. As to the kind of experiment: Cytotoxicity against human MDA-MB-231 cells assessed as inhibition of cell growth by MTT assay. The class given is functional, cell-based. The method, boiled down: (§2)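 Cell viability read by MTT assay across a range of concentrations. EC50 taken from the dose-response curve. See Supporting Information, Section III, for details not given here.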

Assay [8] relates to A549. Nature of the assay: Cytotoxicity against human A549 cells assessed as inhibition of cell growth by MTT assay. The class given is functional, cell-based. The method, boiled down: as §2

Molecules are shown by their SMILES. Active and inactive are the calls of the source. The calls are words filed in the database; no cut-off is given here.

Cyclin-dependent kinase 1, sequence (P06493 whole entry): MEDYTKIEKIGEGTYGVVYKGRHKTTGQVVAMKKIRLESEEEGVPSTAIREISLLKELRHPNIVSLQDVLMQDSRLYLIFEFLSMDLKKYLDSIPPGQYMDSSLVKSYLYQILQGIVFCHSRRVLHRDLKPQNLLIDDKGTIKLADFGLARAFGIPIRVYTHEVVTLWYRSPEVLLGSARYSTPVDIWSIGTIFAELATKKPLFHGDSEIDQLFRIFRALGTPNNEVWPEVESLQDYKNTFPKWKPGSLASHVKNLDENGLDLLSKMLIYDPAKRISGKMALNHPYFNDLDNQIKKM
Serine/threonine-protein kinase PLK1, sequence (P53350 whole entry): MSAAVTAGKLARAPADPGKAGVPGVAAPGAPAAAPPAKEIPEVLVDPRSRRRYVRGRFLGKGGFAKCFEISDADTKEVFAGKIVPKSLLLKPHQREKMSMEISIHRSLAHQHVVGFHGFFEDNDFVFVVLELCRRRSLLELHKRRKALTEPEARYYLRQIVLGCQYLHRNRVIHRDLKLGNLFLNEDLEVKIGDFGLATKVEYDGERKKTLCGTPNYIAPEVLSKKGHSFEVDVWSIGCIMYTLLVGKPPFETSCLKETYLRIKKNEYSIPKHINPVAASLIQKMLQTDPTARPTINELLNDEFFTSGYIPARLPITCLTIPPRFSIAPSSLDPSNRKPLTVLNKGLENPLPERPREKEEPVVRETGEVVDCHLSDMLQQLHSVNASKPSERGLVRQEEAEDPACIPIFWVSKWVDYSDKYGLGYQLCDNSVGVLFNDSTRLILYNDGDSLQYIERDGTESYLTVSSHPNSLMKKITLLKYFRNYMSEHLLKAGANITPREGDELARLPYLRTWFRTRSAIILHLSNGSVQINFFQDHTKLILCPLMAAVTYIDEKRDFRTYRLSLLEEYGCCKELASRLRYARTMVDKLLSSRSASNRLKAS
Serine/threonine-protein kinase Nek7, sequence (Q8TDX7 whole entry): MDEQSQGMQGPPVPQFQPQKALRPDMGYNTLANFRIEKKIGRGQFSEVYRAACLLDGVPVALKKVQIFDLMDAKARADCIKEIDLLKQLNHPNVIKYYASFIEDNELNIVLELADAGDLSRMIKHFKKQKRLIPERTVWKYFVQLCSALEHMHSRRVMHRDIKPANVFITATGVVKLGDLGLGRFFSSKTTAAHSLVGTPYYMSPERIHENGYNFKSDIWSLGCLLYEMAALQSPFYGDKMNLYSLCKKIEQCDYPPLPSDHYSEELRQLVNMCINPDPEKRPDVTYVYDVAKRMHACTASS

With `O=C1NC2(CCN(S(=O)(=O)c3ccccc3)CC2)N=C1c1ccc(Cl)cc1`, the IC50 in assay [1] stood at 6 µM. With `CN1CCC2(CC1)NCC(=O)N2`, the IC50 in assay [1] stood at 58.1 µM.

As to `CC(C)(C)c1ccc(C2=NC3(CCN(S(C)(=O)=O)CC3)NC2=O)cc1`, the IC50 in [1] stood at 8.7 µM. Same read-out and setting: the same measure for `CC(C)(C)c1ccc(S(=O)(=O)N2CCC3(CC2)N=C(c2ccc(Br)cc2)C(=O)N3)cc1`: 5 µM; for `O=C1NC2(CCN(S(=O)(=O)c3cccs3)CC2)N=C1c1ccc(Br)cc1`: 5.6 µM; for `O=C1NC2(CCN(S(=O)(=O)c3ccccc3)CC2)N=C1c1ccc(Br)cc1`: 9.3 µM. On the same count and under the same terms, the figure for `O=C1NC2(CCN(C(=O)c3ccccc3)CC2)N=C1c1ccc(Br)cc1` is 9.2 µM; for `O=C1NC2(CCN(S(=O)(=O)c3ccccc3)CC2)N=C1c1ccc(F)cc1` it is 4.5 µM. Still for that read-out and setting: the figure for `CCOC(=O)c1ccc(S(=O)(=O)N2CCC3(CC2)N=C(c2ccc(Br)cc2)C(=O)N3)cc1` is 14.6 µM. With `Cc1ccc(S(=O)(=O)N2CCC3(CC2)N=C(c2ccc(Br)cc2)C(=O)N3)cc1C`, the IC50 in assay [1] came out at 12.3 µM. On the same count and under the same terms, the same measure for `O=C1NC2(CCN(S(=O)(=O)Cc3ccccc3)CC2)N=C1c1ccc(Br)cc1`: 6.8 µM. Still for that read-out and setting: the figure for `Cc1cc(C)c(S(=O)(=O)N2CCC3(CC2)N=C(c2ccc(Br)cc2)C(=O)N3)c(C)c1` is 9.8 µM; for `Cc1ccc(C2=NC3(CCN(S(C)(=O)=O)CC3)NC2=O)cc1` it is 4.9 µM. Consider `CS(=O)(=O)N1CCC2(CC1)N=C(c1ccc(Br)cc1)C(=O)N2`, for which the IC50 against Aurora kinase A was determined as 21.3 µM; in assay [2], 17.1 µM; in assay [5] it was 28.8 µM; in assay [1] it was 2.4 µM; in [6], 20.4 µM; in [7] it was 29.3 µM. For the same compound, the IC50 with MDA-MB-231 was determined as 18.1 µM; in the assay on A549 [8], 22.7 µM. For the same compound, the outcome with A549 [3] was Active. In addition, the inhibition result in the assay with A549 [4] was “Dose-Dependent Effect”. As for `Cc1ccc(C2=NC3(CCN(S(C)(=O)=O)CC3)NC2=O)cc1C`, the IC50 in assay [1] was 3.2 µM. The same measure, in the same setting: the figure for `O=C1NC2(CCN(S(=O)(=O)c3ccccc3)CC2)N=C1c1ccccc1` is 8.1 µM; for `O=C1CNC2(CCNCC2)N1` it is 32.5 µM; for `CS(=O)(=O)N1CCC2(CC1)NCC(=O)N2` it is 32.1 µM.

By IC50 is commonly meant the concentration that gives 50% inhibition.

(Values after ChEMBL document CHEMBL5257104, “Identification of a novel spirocyclic Nek2 inhibitor using high throughput virtual screening” (Bioorg Med Chem Lett, 2023).)
